The results in this text go back to ChEMBL document CHEMBL3286091, “Novel N-linked aminopiperidine-based gyrase inhibitors with improved hERG and in vivo efficacy against Mycobacterium tuberculosis” (J Med Chem, 2014).

For orientation: MIC means the lowest concentration that inhibits growth of the organism. A lower MIC goes with a more susceptible organism.

Values after ≈ are worked out from the molar mass of the structure shown. Active and inactive are the calls of the source. The rule behind the calls is not given here.

Assay [1] has as its system Mycobacterium tuberculosis. Put plainly: Antimycobacterial activity against moxifloxacin-resistant Mycobacterium tuberculosis harboring DNA gyraseA G88N mutant. In kind it is functional.
In assay [2] the test system is Mycobacterium tuberculosis. The assay can be described thus: Antimycobacterial activity against 2-oxo-1-(2-(4-((3-oxo-3,4-dihydro-2H-pyrido[3,2-b][1,4]oxazin-6-yl)methylamino)piperidin-1-yl)ethyl)-1,2-dihydroquinoline-7-carbonitrile-resistant Mycobacterium tuberculosis harboring DNA gyraseA A74V mutant. Type of assay: functional.
A short description of assay [3]: Ratio of MIC for 5-(((3S,4R)-3-Fluoro-1-(2-(7-methoxy-2-oxo-1,5-naphthyridin-1(2H)-yl)ethyl)piperidin-4-ylamino)methyl)-2-methylnicotinonitrile-resistant Mycobacterium tuberculosis harboring DNA gyraseA D89N mutant to MIC for wild-type Mycobacterium tuberculosis H37Rv ATCC 27294. Type of assay: functional.
The test system of assay [4] is Mycobacterium tuberculosis. Put plainly: Antimycobacterial activity against 5-(((3S,4R)-3-Fluoro-1-(2-(7-methoxy-2-oxo-1,5-naphthyridin-1(2H)-yl)ethyl)piperidin-4-ylamino)methyl)-2-methylnicotinonitrile-resistant Mycobacterium tuberculosis harboring DNA gyraseA D89N mutant. Type of assay: functional.
Assay [5] relates to Mycobacterium tuberculosis. Put plainly: Antimycobacterial activity against spontaneously resistant mutant of Mycobacterium tuberculosis H37Rv at 8 times MIC up to 6 to 8 weeks. Type of assay: functional, organism-based. The essentials: (§1)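 Single-step selection: mid-log H37Rv culture concentrated 100-fold to ~10^10 cfu/mL and plated in dilutions on 7H11 agar with varying drug concentrations. Drug-free plates were counted after 4 weeks at 37 °C and drug plates after 6−8 weeks. Frequency is the colony count on drug plates divided by viable cfu on drug-free plates.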

Assay [6] is described as follows: Ratio of MIC for 2-oxo-1-(2-(4-((3-oxo-3,4-dihydro-2H-pyrido[3,2-b][1,4]oxazin-6-yl)methylamino)piperidin-1-yl)ethyl)-1,2-dihydroquinoline-7-carbonitrile-resistant Mycobacterium tuberculosis harboring DNA gyraseA A74V mutant to MIC for wild-type Mycobacterium tuberculosis H37Rv ATCC 27294. In kind it is functional.
Assay [7] has as its system Mycobacterium tuberculosis. Put plainly: Antimycobacterial activity against spontaneously resistant mutant of Mycobacterium tuberculosis H37Rv at 10 to 20 times MIC up to 6 to 8 weeks. In kind it is functional, organism-based. The essentials:
as §1

As for `CC1COc2c(N3CCN(C)CC3)c(F)cc3c(=O)c(C(=O)O)cn1c23` (centres undefined) [OFLOXACIN], the MIC in assay [1] was 16 µg/mL (≈ 44.3 µM); in assay [2] it was 1 µg/mL (≈ 2.77 µM); in assay [4] it was 4 µg/mL (≈ 11.1 µM). The Ratio in assay [3] worked out at 8.
In the case of `O=C1COc2ccc(CN[C@H]3CCN(CCn4c(=O)ccc5ncc(F)cc54)C[C@H]3F)nc2N1`, the values for the MIC in assay [1], in assay [2] and in assay [4] were 0.06 µg/mL (≈ 0.128 µM), more than 2 µg/mL and more than 2 µg/mL, respectively.
Take `O=C(O)c1cn(C2CC2)c2cc(N3CCNCC3)c(F)cc2c1=O` [CIPROFLOXACIN]: the MIC came out at 8 µg/mL (≈ 24.1 µM) in assay [1], 0.25 µg/mL (≈ 0.754 µM) in assay [2] and 4 µg/mL (≈ 12.1 µM) in assay [4]. The result in assay [5] was inactive. The Ratio in assay [3] worked out at 16.
For the compound `Cc1ncc(CNC2CCN(CCn3c(=O)ccc4ccc(C#N)cc43)CC2)cc1C#N`, the MIC in assay [1] is 0.06 µg/mL (≈ 0.141 µM); in assay [2], more than 2 µg/mL; in assay [4], more than 2 µg/mL. Besides, the Ratio in assay [3] and in assay [6] was more than 16 throughout.
For the compound `COc1c(N2C[C@@H]3CCCN[C@@H]3C2)c(F)cc2c(=O)c(C(=O)O)cn(C3CC3)c12` [MOXIFLOXACIN], in assay [7], the result was inactive. The MIC turned out to be 4 µg/mL (≈ 9.96 µM) in assay [1], 0.06 µg/mL (≈ 0.149 µM) in assay [2] and 1 µg/mL (≈ 2.49 µM) in assay [4].
In the case of `NNC(=O)c1ccncc1` [ISONIAZID], the MIC in assay [1] worked out at 0.06 µg/mL (≈ 0.438 µM); in assay [2], 0.06 µg/mL (≈ 0.438 µM); in assay [4], 0.03 µg/mL (≈ 0.219 µM).
Take `CO[C@H]1/C=C/O[C@@]2(C)Oc3c(C)c(O)c4c(O)c(c(/C=N/N5CCN(C)CC5)c(O)c4c3C2=O)NC(=O)/C(C)=C\C=C\[C@H](C)[C@H](O)[C@@H](C)[C@@H](O)[C@@H](C)[C@H](OC(C)=O)[C@@H]1C` [RIFAMPIN]: the values for the MIC in assay [1], in assay [2] and in assay [4] were 0.008 µg/mL (≈ 0.00972 µM), 0.008 µg/mL (≈ 0.00972 µM) and 0.015 µg/mL (≈ 0.0182 µM), respectively.
`COc1cnc2ccc(=O)n(CCN3CC[C@@H](NCc4cnc(C)c(C#N)c4)[C@@H](F)C3)c2c1`: the outcome in assay [7] was inactive. Besides, the values for the minimum inhibitory concentration (MIC) in assay [1], in assay [2] and in assay [4] were 0.03 µg/mL (≈ 0.0666 µM), 1 µg/mL (≈ 2.22 µM) and more than 1 µg/mL, respectively. For the same compound, the Ratio in assay [3] and in assay [6] was more than 16 in each case.
In the case of `N#Cc1ccc2ccc(=O)n(CCN3CCC(NCc4ccc5c(n4)NC(=O)CO5)CC3)c2c1`, the MIC is 0.03 µg/mL (≈ 0.0654 µM) in assay [1], 2 µg/mL (≈ 4.36 µM) in assay [2] and more than 2 µg/mL in assay [4]. Moreover, the outcome in assay [5] was inactive. Moreover, the Ratio in assay [3] and in assay [6] was more than 16 throughout.
